Data on four compounds can be found in ChEMBL document CHEMBL1128234, “Isothiocyanate-substituted benzyl ether opioid receptor ligands derived from 6 beta-naltrexol” (J Med Chem, 1995).

SMILES strings stand for the structures.

Assay [1] concerns the target Mu-type opioid receptor (Cavia porcellus) (UniProt P97266). Briefly: Irreversible binding affinity at mu-receptor was evaluated as % of control specific binding remaining unwashed at concentration of 10 (nM) using [3H]-DAMGO radioligand Values from 3 separate assays (+/-10%). The method in brief:
(§1)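 Diluted guinea pig brain homogenate is exposed to ligand for 60 min at 25 °C; protected samples are first preincubated 15 min at 37 °C with 1 naloxone. Washed samples are diluted in ice-cold Tris pH 7.4, spun at 10000g for 15 min at 4 °C, then resuspended and incubated 15 min at 37 °C, twice. Read-out is standard radioligand binding, expressed as % of recovery-sample specific binding. Test ligands run in triplicate; reference averaged over three assays.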

The target is the same in assay [2]. Briefly: Irreversible binding affinity at mu-receptor was evaluated as % of control specific binding remaining washed at concentration of 10 (nM) using [3H]DAMGO radioligand Values from 3 separate assays (+/-10%).
The target is the same in assay [3]. Briefly: Irreversible binding affinity at mu-receptor was evaluated as % of control specific binding remaining protected at concentration of 10 (nM) using [3H]DAMGO radioligand Values from 3 separate assays (+/-10%). Summed up: as §1
A short description of assay [4]: Inhibitory concentration was determined against delta-opioid receptor using [3H]- DPDPE radioligand.
Assay [5] addresses Kappa-type opioid receptor (Cavia porcellus, UniProt P41144). Briefly: Inhibitory concentration against Opioid receptor kappa 1 using [3H]- U-69,593 radioligand. Summed up:
(§2)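 Guinea pig brain (minus cerebellum) homogenate in 0.05 M Tris pH 7.4, diluted 1:60 (0.8-1.5 mg protein/ml). Ligand tested in duplicate at nine concentrations; 60 min at 25 °C. Nonspecific binding defined with naloxone. Filtration, ice-cold buffer rinse, scintillation counting.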

Assay [6] deals with Mu-type opioid receptor (Cavia porcellus) (UniProt P97266). Briefly: Irreversible binding affinity at mu-receptor was evaluated as % of control specific binding remaining protected at concentration of 30 (nM) using [3H]DAMGO radioligand. The method in brief: as §1
Mu-type opioid receptor (Cavia porcellus), sequence (P97266 whole entry): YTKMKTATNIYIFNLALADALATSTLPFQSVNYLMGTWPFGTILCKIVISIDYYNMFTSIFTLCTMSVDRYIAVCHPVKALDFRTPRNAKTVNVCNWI
The target is the same in assay [7]. Briefly: Irreversible binding affinity at mu-receptor was evaluated as % of control specific binding remaining protected at concentration of 50 (nM) using [3H]DAMGO radioligand. The method in brief:
as §1

For assay [8] the target is unchanged. Briefly: Irreversible binding affinity at mu-receptor was evaluated as % of control specific binding remaining unwashed at concentration of 30 (nM) using [3H]DAMGO radioligand. Summed up: (§3)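 Guinea pig brain homogenate (less cerebellum) in 0.05 M Trizma pH 7.4, diluted 1:60. It was incubated with ligand 60 min at 25 °C, then diluted in ice-cold buffer and centrifuged 10000g. Washed samples were resuspended in buffer, incubated 15 min at 37 °C and recentrifuged. Binding used 1.0 nM [3H]DAMGO for 60 min at 25 °C, with filtration and counting. Nonspecific binding was set with 10 µM naloxone. Triplicates; % specific binding was taken relative to recovery controls.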

Assay [9] shares this target. Briefly: Irreversible binding affinity at mu-receptor was evaluated as % of control specific binding remaining unwashed at concentration of 50 (nM) using [3H]DAMGO radioligand. Summed up:
as §3

The target in assay [10] is Kappa-type opioid receptor (Cavia porcellus) (UniProt P41144). Briefly: Irreversible binding affinity at Opioid receptor kappa 1 was evaluated as % of control specific binding remaining unwashed at concentration of 20 (nM) using [3H]U-69593 radioligand. Summed up:
as §1

Assay [11] has the same target. Briefly: Irreversible binding affinity at Opioid receptor kappa 1 was evaluated as % of control specific binding remaining unwashed at concentration of 40 (nM) using [3H]U-69593 radioligand. Summed up: as §1
Assay [12] has the same target. Briefly: Irreversible binding affinity at Opioid receptor kappa 1 was evaluated as % of control specific binding remaining washed at concentration of 20 (nM) using [3H]U-69593 radioligand. Summed up:
as §1

Assay [13] concerns the target Mu-type opioid receptor (Cavia porcellus) (UniProt P97266). Briefly: Irreversible binding affinity at mu-receptor was evaluated as % of control specific binding remaining washed at concentration of 30 (nM) using [3H]DAMGO radioligand. The method in brief: as §3
Assay [14] addresses Kappa-type opioid receptor (Cavia porcellus) (UniProt P41144). Briefly: Irreversible binding affinity at Opioid receptor kappa 1 was evaluated as % of control specific binding remaining protected at concentration of 20 (nM) using [3H]U-69593 radioligand. Summed up:
as §1

For assay [15] the target is unchanged. Briefly: Irreversible binding affinity at Opioid receptor kappa 1 was evaluated as % of control specific binding remaining protected at concentration of 40 (nM) using [3H]U-69593 radioligand. Summed up: as §1
The target of assay [16] is Opioid receptors; mu/kappa/delta. Briefly: Inhibitory concentration was determined against Opioid receptors using [3H]- bremazocine radioligand. The assay is classed as protein assay, Cavia porcellus. Summed up: as §2
Assay [17] deals with Kappa-type opioid receptor (Cavia porcellus) (UniProt P41144). Briefly: Irreversible binding affinity at Opioid receptor kappa 1 was evaluated as % of control specific binding remaining washed at concentration of 40 (nM) using [3H]U-69593 radioligand. Summed up: as §1
Kappa-type opioid receptor (Cavia porcellus), sequence (P41144 whole entry): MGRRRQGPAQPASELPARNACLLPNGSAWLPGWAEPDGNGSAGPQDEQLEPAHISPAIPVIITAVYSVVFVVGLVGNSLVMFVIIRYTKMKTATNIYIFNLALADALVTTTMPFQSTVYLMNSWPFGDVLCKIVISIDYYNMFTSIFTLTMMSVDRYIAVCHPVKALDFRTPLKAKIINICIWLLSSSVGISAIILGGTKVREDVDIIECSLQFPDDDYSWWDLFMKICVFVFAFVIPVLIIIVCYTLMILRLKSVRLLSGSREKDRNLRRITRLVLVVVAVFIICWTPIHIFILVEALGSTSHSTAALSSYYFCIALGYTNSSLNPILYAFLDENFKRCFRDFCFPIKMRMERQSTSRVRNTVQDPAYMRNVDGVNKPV
The target in assay [18] is Mu-type opioid receptor (Cavia porcellus) (UniProt P97266). Briefly: Irreversible binding affinity at mu-receptor was evaluated as % of control specific binding remaining washed at concentration of 50 (nM) using [3H]DAMGO radioligand. The method in brief:
as §3

Another assay addresses Mu-type opioid receptor (Cavia porcellus, UniProt P97266). Briefly: Inhibitory concentration was determined against Opioid receptor mu 1 using [3H]- DAMGO radioligand. Summed up:
as §2

Assay [19] deals with Mu-type opioid receptor (Cavia porcellus) (UniProt P97266). Briefly: Irreversible binding affinity at mu-receptor was evaluated as % of control specific binding remaining unwashed at concentration of 80 (nM) using [3H]DAMGO radioligand. The method in brief:
as §3

Assay [20] addresses Kappa-type opioid receptor (Cavia porcellus) (UniProt P41144). Briefly: Irreversible binding affinity at Opioid receptor kappa 1 was evaluated as % of control specific binding remaining unwashed at concentration of 50 (nM) using [3H]U-69593 radioligand. The method in brief: as §1
Assay [21] shares this target. Briefly: Irreversible binding affinity at Opioid receptor kappa 1 was evaluated as % of control specific binding remaining protected at concentration of 50 (nM) using [3H]U-69593 radioligand. The method in brief:
as §1

Assay [22] shares this target. Briefly: Irreversible binding affinity at Opioid receptor kappa 1 was evaluated as % of control specific binding remaining washed at concentration of 50 (nM) using [3H]U-69593 radioligand. The method in brief:
as §1

In assay [23] the target is Mu-type opioid receptor (Cavia porcellus) (UniProt P97266). Briefly: Irreversible binding affinity at mu-receptor was evaluated as % of control specific binding remaining washed at concentration of 80 (nM) using [3H]DAMGO radioligand. Summed up: as §3
Assay [24] has the same target. Briefly: Irreversible binding affinity at mu-receptor was evaluated as % of control specific binding remaining protected at concentration of 5 (nM) using [3H]-DAMGO radioligand. Summed up: as §1
Assay [25] shares this target. Briefly: Irreversible binding affinity at mu-receptor was evaluated as % of control specific binding remaining unwashed at concentration of 2.5 (nM) using [3H]DAMGO radioligand. The method in brief:
as §1

The target is the same in assay [26]. Briefly: Irreversible binding affinity at mu-receptor was evaluated as % of control specific binding remaining unwashed at concentration of 5 (nM) using [3H]DAMGO radioligand. Summed up: as §3
Assay [27] has the same target. Briefly: Irreversible binding affinity at mu-receptor was evaluated as % of control specific binding remaining washed at concentration of 2.5 (nM) using [3H]DAMGO radioligand. The method in brief:
as §3

In assay [28] the target is Kappa-type opioid receptor (Cavia porcellus) (UniProt P41144). Briefly: Irreversible binding affinity at Opioid receptor kappa 1 was evaluated as % of control specific binding remaining unwashed at concentration of 30 (nM) using [3H]U-69593 radioligand. Summed up: as §1
Assay [29] has the same target. Briefly: Irreversible binding affinity at Opioid receptor kappa 1 was evaluated as % of control specific binding remaining unwashed at concentration of 42 (nM) using [3H]U-69593 radioligand. The method in brief:
as §1

The target is the same in assay [30]. Briefly: Irreversible binding affinity at Opioid receptor kappa 1 was evaluated as % of control specific binding remaining washed at concentration of 30 (nM) using [3H]U-69593 radioligand. Summed up:
as §1

The target of assay [31] is Mu-type opioid receptor (Cavia porcellus) (UniProt P97266). Briefly: Irreversible binding affinity at mu-receptor was evaluated as % of control specific binding remaining washed at concentration of 5 (nM) using [3H]-DAMGO radioligand. Summed up: as §3
Assay [32] addresses Kappa-type opioid receptor (Cavia porcellus) (UniProt P41144). Briefly: Irreversible binding affinity at Opioid receptor kappa 1 was evaluated as % of control specific binding remaining protected at concentration of 30 (nM) using [3H]U-69593 radioligand. The method in brief: as §1
The target is the same in assay [33]. Briefly: Irreversible binding affinity at Opioid receptor kappa 1 was evaluated as % of control specific binding remaining protected at concentration of 42 (nM) using [3H]U-69593 radioligand. The method in brief:
as §1

The target is the same in assay [34]. Briefly: Irreversible binding affinity at Opioid receptor kappa 1 was evaluated as % of control specific binding remaining washed at concentration of 42 (nM) using [3H]U-69593 radioligand. Summed up:
as §1

The target of assay [35] is Mu-type opioid receptor (Cavia porcellus) (UniProt P97266). Briefly: Irreversible binding affinity at mu-receptor was evaluated as % of control specific binding remaining protected at concentration of 2.5 (nM) using [3H]DAMGO radioligand. The method in brief:
as §1

Mu-type opioid receptor, sequence (P97266 whole entry): as the sequence (P97266 whole entry) above
Kappa-type opioid receptor, sequence (P41144 whole entry): as the sequence (P41144 whole entry) above

For `Oc1ccc2c3c1OC1[C@H](OCc4ccccc4)CCC4(O)C(C2)N(CC2CC2)CCC314` (some centres not stated), the Control in [1] came to 14%; in assay [2], 100%; in assay [3], 104%. In assay [4], the IC50 came out at 2.9 nM.

Regarding `Oc1ccc2c3c1O[C@H]1[C@H](OCc4ccc(CN=C=S)cc4)CC[C@@]4(O)C(C2)N(CC2CC2)CCC314` (some centres not stated), the IC50 in assay [5] came out at 7.4 nM; in assay [16], 21 nM; at Mu-type opioid receptor it was 11 nM. The Control was 67% in [6]; 60% in assay [7]; 59% in assay [8]; 22% in assay [9]; 61% in assay [10]; 32% in assay [11]. Moreover, the Control is 68% in [12]; 56% in assay [13]; 95% in assay [14]; 64% in assay [15]; 58% in [17]; 58% in [18].

On to `Oc1ccc2c3c1O[C@H]1[C@H](OCc4cccc(N=C=S)c4)CC[C@@]4(O)C(C2)N(CC2CC2)CCC314` (some centres not stated), for which the IC50 in [5] was found to be 17 nM; in [16], 27 nM; on Mu-type opioid receptor, 27 nM. Besides, the Control turned out to be 4% in assay [19]; 12% in [20]; 25% in assay [21]; 25% in assay [22]; 14% in [23].

As to `Oc1ccc2c3c1O[C@H]1[C@H](OCc4ccccc4N=C=S)CC[C@@]4(O)C(C2)N(CC2CC2)CCC314` (some centres not stated), the figures for the IC50 (in [5]; in [16]; at Mu-type opioid receptor) were 8.2 nM, 8.8 nM and 0.8 nM, respectively. Further, the Control in assay [24] worked out at 36%; in [25], 47%; in assay [26] it was 7%; in assay [27], 40%; in assay [28], 36%; in assay [29] it was 13%. Moreover, the Control in [30] was 35%; in assay [31], 15%; in assay [32] it was 55%; in assay [33], 40%; in assay [34], 21%; in assay [35], 68%.
